Assay results published in ChEMBL document CHEMBL1828510, “Synthesis of 3-heteroarylthioquinoline derivatives and their in vitro antituberculosis and cytotoxicity studies” (Eur J Med Chem, 2011).
Converted amounts (≈) assume the structure as drawn.

System: Mycobacterium tuberculosis
Experiment: Antimycobacterial activity against multidrug-resistant Mycobacterium tuberculosis H37Rv after 28 days by agar dilution method
Assay type: functional
Conditions: 672 h
Procedure, shortened: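 Agar dilution on Middlebrook 7H11 agar with OADC, run in duplicate at pH 7.4. The clinical isolate was resistant to isoniazid, rifampicin, ethambutol and ciprofloxacin. Inoculum from fresh slants was set to 1 mg/mL wet weight in 0.05% Tween 80 saline, diluted 10^-2 to about 10⁷ cfu/mL, and spotted onto 10-fold serial drug dilutions. Incubated at 37 °C and read at 28 days. MIC is the lowest concentration giving complete (99%) growth inhibition.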

| SMILES | MIC |
| --- | --- |
| CC[C@@H](CO)NCCN[C@@H](CC)CO [ETHAMBUTOL] | 7.6 µM (≈ 1.55 µg/mL) |
| Brc1ccc(-c2nc3ccccc3c(-c3ccccc3)c2Sc2nnnn2-c2ccccc2)cc1 | 23.3 µM (≈ 12.5 µg/mL) |
| c1ccc(-c2ccc(-c3nc4ccccc4c(-c4ccccc4)c3Sc3nc4ccccc4s3)cc2)cc1 | 47.2 µM (≈ 24.7 µg/mL) |
| Clc1ccc(-c2nc3ccccc3c(-c3ccccc3)c2Sc2nnnn2-c2ccccc2)cc1 | 50.8 µM (≈ 25 µg/mL) |
| Cc1nnc(Sc2c(-c3ccc(-c4ccccc4)cc3)nc3ccccc3c2-c2ccccc2)s1 | 6.4 µM (≈ 3.12 µg/mL) |
| Cc1nnc(Sc2c(-c3ccc(Br)cc3)nc3ccccc3c2-c2ccccc2)s1 | 3.2 µM (≈ 1.57 µg/mL) |
| NNC(=O)c1ccncc1 [ISONIAZID] | 0.4 µM (≈ 0.0549 µg/mL) |
| Cc1ccc(-c2nc3ccccc3c(-c3ccccc3)c2Sc2nnc(C)s2)cc1 | 29.4 µM (≈ 12.5 µg/mL) |
| Brc1ccc(-c2nc3ccccc3c(-c3ccccc3)c2Sc2nc3ccccc3s2)cc1 | 5.9 µM (≈ 3.1 µg/mL) |
| COc1ccc(-c2nc3ccccc3c(-c3ccccc3)c2Sc2nc3ccccc3s2)cc1 | > 52.4 µM |
| Cc1nnc(Sc2c(-c3ccc(Cl)cc3)nc3ccccc3c2-c2ccccc2)s1 | 3.5 µM (≈ 1.56 µg/mL) |
| Cc1nnc(Sc2c(-c3ccccc3)nc3ccccc3c2-c2ccccc2)s1 | 30.4 µM (≈ 12.5 µg/mL) |
| Cc1ccc(-c2nc3ccccc3c(-c3ccccc3)c2Sc2nnnn2-c2ccccc2)cc1 | 53 µM (≈ 25 µg/mL) |
| c1ccc(-c2nc3ccccc3c(-c3ccccc3)c2Sc2nnnn2-c2ccccc2)cc1 | 54.6 µM (≈ 25 µg/mL) |
| Cc1nnc(Sc2c(-c3ccc4ccccc4c3)nc3ccccc3c2-c2ccccc2)s1 | 13.5 µM (≈ 6.23 µg/mL) |
| c1ccc(-c2c(Sc3nnnn3-c3ccccc3)c(-c3ccc4ccccc4c3)nc3ccccc23)cc1 | 49.2 µM (≈ 25 µg/mL) |
| c1ccc(-c2c(Sc3nc4ccccc4s3)c(-c3ccc4ccccc4c3)nc3ccccc23)cc1 | 50.3 µM (≈ 25 µg/mL) |
| Cc1ccc(-c2nc3ccccc3c(-c3ccccc3)c2Sc2nc3ccccc3s2)cc1 | 54.3 µM (≈ 25 µg/mL) |
| Clc1ccc(-c2nc3ccccc3c(-c3ccccc3)c2Sc2nc3ccccc3s2)cc1 | 12.9 µM (≈ 6.21 µg/mL) |
| c1ccc(-c2nc3ccccc3c(-c3ccccc3)c2Sc2nc3ccccc3s2)cc1 | 55.9 µM (≈ 25 µg/mL) |
| c1ccc(-c2ccc(-c3nc4ccccc4c(-c4ccccc4)c3Sc3nnnn3-c3ccccc3)cc2)cc1 | 46.8 µM (≈ 25 µg/mL) |
| CO[C@H]1/C=C/O[C@@]2(C)Oc3c(C)c(O)c4c(O)c(c(/C=N/N5CCN(C)CC5)c(O)c4c3C2=O)NC(=O)/C(C)=C\C=C\[C@H](C)[C@H](O)[C@@H](C)[C@@H](O)[C@@H](C)[C@H](OC(C)=O)[C@@H]1C [RIFAMPIN] | 0.1 µM (≈ 0.0823 µg/mL) |
| COc1ccc(-c2nc3ccccc3c(-c3ccccc3)c2Sc2nnnn2-c2ccccc2)cc1 | 51.2 µM (≈ 25 µg/mL) |
| COc1ccc(-c2nc3ccccc3c(-c3ccccc3)c2Sc2nnc(C)s2)cc1 | 28.3 µM (≈ 12.5 µg/mL) |
